ChEMBL document CHEMBL1150393, “Evaluation of radiolabeled (hetero)aromatic analogues of N-(2-diethylaminoethyl)-4-iodobenzamide for imaging and targeted radionuclide therapy of melanoma” (J Med Chem, 2008)

How the values were obtained:
[1] = test system: Kidney; assay: Biodistribution in kidney of C57BL/6 mouse bearing mouse B16-F0 cells at 0.74 to 0.92 MBq, iv after 3 hrs; assay type: ADME, organism-based; settings: in vivo
Procedure, shortened: (§1)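 Male C57BL6 mice with s.c. left-flank B16-F0 melanoma (5 × 10⁵ cells in PBS). Two mice per time point frozen in liquid nitrogen after CO₂ sacrifice. Eight 40 µm whole-body cryosections per mouse read by multiwire proportional counter. cpm/mm² converted to kBq/g and expressed as %ID/g.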

[2] = Ratio of drug level in tumor to liver of C57BL/6 mouse bearing mouse B16-F0 cells at 0.74 to 0.92 MBq, iv after 6 hrs; assay type: ADME, organism-based; settings: in vivo
Procedure, shortened: (§2)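 Tumour and organ radioactive concentrations came from whole-body cryosection counting (40 µm slices, eight per mouse, two mice per time) after tail-vein injection of the [¹²⁵I]-labelled compound (0.1 µmol) into male C57BL6 mice bearing s.c. B16-F0 melanoma. Each value is the ratio of the tumour concentration to the organ concentration.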

[3] = Biodistribution in uvea of C57BL/6 mouse bearing mouse B16-F0 cells at 0.74 to 0.92 MBq, iv after 72 hrs; assay type: ADME, organism-based, Uveal tract; settings: in vivo
Procedure, shortened: (§3)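 [¹²⁵I]-labelled compound given iv by tail vein (0.1 µmol per mouse) to male C57BL6 mice bearing s.c. B16-F0 flank tumours (5 × 10⁵ cells in PBS). Two mice per time point were killed by CO₂, frozen in liquid nitrogen and cut into 40 µm cryosections, eight slices per mouse. Slice radioactivity was read on a multiwire proportional counter, converted to kBq/g and reported as %ID/g.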

[4] = test system: Liver; assay: Biodistribution in liver of C57BL/6 mouse bearing mouse B16-F0 cells at 0.74 to 0.92 MBq, iv after 3 hrs; assay type: ADME, organism-based; settings: in vivo; procedure, shortened: as §1
[5] = Biodistribution in intestinal content of C57BL/6 mouse bearing mouse B16-F0 cells at 0.74 to 0.92 MBq, iv after 3 hrs; assay type: ADME, organism-based; settings: in vivo; procedure, shortened: as §1
[6] = Biodistribution in Stomach content of C57BL/6 mouse bearing mouse B16-F0 cells at 0.74 to 0.92 MBq, iv after 3 hrs; assay type: ADME, organism-based; settings: in vivo; procedure, shortened: as §1
[7] = Biodistribution in gall bladder of C57BL/6 mouse bearing mouse B16-F0 cells at 0.74 to 0.92 MBq, iv after 3 hrs; assay type: ADME, organism-based; settings: in vivo; procedure, shortened: as §1
[8] = test system: Thyroid gland; assay: Biodistribution in thyroid of C57BL/6 mouse bearing mouse B16-F0 cells at 0.74 to 0.92 MBq, iv after 72 hrs; assay type: ADME, organism-based; settings: in vivo; procedure, shortened: as §3
[9] = test system: Spleen; assay: Biodistribution in spleen of C57BL/6 mouse bearing mouse B16-F0 cells at 0.74 to 0.92 MBq, iv after 6 hrs; assay type: ADME, organism-based; settings: in vivo; procedure, shortened: as §3
[10] = Ratio of drug level in tumor to lung of C57BL/6 mouse bearing mouse B16-F0 cells at 0.74 to 0.92 MBq, iv after 3 hrs; assay type: ADME, organism-based; settings: in vivo; procedure, shortened: as §2
[11] = Biodistribution in Stomach content of C57BL/6 mouse bearing mouse B16-F0 cells at 0.74 to 0.92 MBq, iv after 6 hrs; assay type: ADME, organism-based; settings: in vivo; procedure, shortened: as §1
[12] = Biodistribution in uvea of C57BL/6 mouse bearing mouse B16-F0 cells at 0.74 to 0.92 MBq, iv after 1 hr; assay type: ADME, organism-based, Uveal tract; settings: in vivo; procedure, shortened: as §3
[13] = Biodistribution in tumor of C57BL/6 mouse bearing mouse B16-F0 cells at 0.74 to 0.92 MBq, iv after 24 hrs; assay type: ADME, organism-based, Neoplasm; settings: in vivo; procedure, shortened: as §3
[14] = test system: Blood; assay: Biodistribution in blood of C57BL/6 mouse bearing mouse B16-F0 cells at 0.74 to 0.92 MBq, iv after 3 hrs; assay type: ADME, organism-based; settings: in vivo; procedure, shortened: as §1
[15] = test system: Thyroid gland; assay: Biodistribution in thyroid of C57BL/6 mouse bearing mouse B16-F0 cells at 0.74 to 0.92 MBq, iv after 6 hrs; assay type: ADME, organism-based; settings: in vivo; procedure, shortened: as §3
[16] = test system: Pancreas; assay: Biodistribution in pancreas of C57BL/6 mouse bearing mouse B16-F0 cells at 0.74 to 0.92 MBq, iv after 1 hr; assay type: ADME, organism-based; settings: in vivo; procedure, shortened: as §1
[17] = Biodistribution in tumor of C57BL/6 mouse bearing mouse B16-F0 cells at 0.74 to 0.92 MBq, iv after 3 hrs; assay type: ADME, organism-based, Neoplasm; settings: in vivo; procedure, shortened: as §3
[18] = Biodistribution in Stomach content of C57BL/6 mouse bearing mouse B16-F0 cells at 0.74 to 0.92 MBq, iv after 1 hr; assay type: ADME, organism-based; settings: in vivo; procedure, shortened: as §1
[19] = Biodistribution in uvea of C57BL/6 mouse bearing mouse B16-F0 cells at 0.74 to 0.92 MBq, iv after 6 hrs; assay type: ADME, organism-based, Uveal tract; settings: in vivo; procedure, shortened: as §3
[20] = test system: Lung; assay: Biodistribution in lung of C57BL/6 mouse bearing mouse B16-F0 cells at 0.74 to 0.92 MBq, iv after 3 hrs; assay type: ADME, organism-based; settings: in vivo; procedure, shortened: as §1
[21] = test system: Lung; assay: Biodistribution in lung of C57BL/6 mouse bearing mouse B16-F0 cells at 0.74 to 0.92 MBq, iv after 1 hr; assay type: ADME, organism-based; settings: in vivo; procedure, shortened: as §1
[22] = Biodistribution in tumor of C57BL/6 mouse bearing mouse B16-F0 cells at 0.74 to 0.92 MBq, iv after 72 hrs; assay type: ADME, organism-based, Neoplasm; settings: in vivo; procedure, shortened: as §3
[23] = test system: Liver; assay: Biodistribution in liver of C57BL/6 mouse bearing mouse B16-F0 cells at 0.74 to 0.92 MBq, iv after 6 hrs; assay type: ADME, organism-based; settings: in vivo; procedure, shortened: as §1
[24] = test system: Blood; assay: Biodistribution in blood of C57BL/6 mouse bearing mouse B16-F0 cells at 0.74 to 0.92 MBq, iv after 1 hr; assay type: ADME, organism-based; settings: in vivo; procedure, shortened: as §1
[25] = Ratio of drug level in tumor to lung of C57BL/6 mouse bearing mouse B16-F0 cells at 0.74 to 0.92 MBq, iv after 1 hr; assay type: ADME, organism-based; settings: in vivo; procedure, shortened: as §2
[26] = Drug excretion in mouse B16-F0 cells bearing C57BL/6 mouse urine at 0.74 to 0.92 MBq, iv after 72 hrs; assay type: ADME, organism-based; settings: in vivo
Procedure, shortened: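 Urine was collected from two B16-F0 tumour-bearing C57BL6 mice for up to 72 h after iv tail-vein injection of the [¹²⁵I]-labelled compound (0.1 µmol). Samples were counted to give cumulative urinary excretion as %ID.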

[27] = Partition coefficient, log P in phosphate buffer solution at pH 7.4; assay type: physicochemical
Procedure, shortened: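 Shake-flask partition: 50 µM [¹²⁵I]-labelled compound in phosphate buffer pH 7.4 was mixed with 2 mL n-octanol. Each phase was γ-counted, P was taken as the octanol/buffer activity ratio, and log P was reported.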

[28] = Biodistribution in intestinal content of C57BL/6 mouse bearing mouse B16-F0 cells at 0.74 to 0.92 MBq, iv after 6 hrs; assay type: ADME, organism-based; settings: in vivo; procedure, shortened: as §1
[29] = Biodistribution in intestinal content of C57BL/6 mouse bearing mouse B16-F0 cells at 0.74 to 0.92 MBq, iv after 1 hr; assay type: ADME, organism-based; settings: in vivo; procedure, shortened: as §1
[30] = Biodistribution in tumor of C57BL/6 mouse bearing mouse B16-F0 cells at 0.74 to 0.92 MBq, iv after 1 hr; assay type: ADME, organism-based, Neoplasm; settings: in vivo; procedure, shortened: as §3
[31] = Biodistribution in uvea of C57BL/6 mouse bearing mouse B16-F0 cells at 0.74 to 0.92 MBq, iv after 24 hrs; assay type: ADME, organism-based, Uveal tract; settings: in vivo; procedure, shortened: as §3
[32] = Biodistribution in intestinal content of C57BL/6 mouse bearing mouse B16-F0 cells at 0.74 to 0.92 MBq, iv after 24 hrs; assay type: ADME, organism-based; settings: in vivo; procedure, shortened: as §1
[33] = Ratio of drug level in tumor to liver of C57BL/6 mouse bearing mouse B16-F0 cells at 0.74 to 0.92 MBq, iv after 3 hrs; assay type: ADME, organism-based; settings: in vivo; procedure, shortened: as §2
[34] = test system: Thyroid gland; assay: Biodistribution in thyroid of C57BL/6 mouse bearing mouse B16-F0 cells at 0.74 to 0.92 MBq, iv after 24 hrs; assay type: ADME, organism-based; settings: in vivo; procedure, shortened: as §3
[35] = Biodistribution in tumor of C57BL/6 mouse bearing mouse B16-F0 cells at 0.74 to 0.92 MBq, iv after 6 hrs; assay type: ADME, organism-based, Neoplasm; settings: in vivo; procedure, shortened: as §3
[36] = Ratio of drug level in tumor to liver of C57BL/6 mouse bearing mouse B16-F0 cells at 0.74 to 0.92 MBq, iv after 1 hr; assay type: ADME, organism-based; settings: in vivo; procedure, shortened: as §2
[37] = Biodistribution in Stomach content of C57BL/6 mouse bearing mouse B16-F0 cells at 0.74 to 0.92 MBq, iv after 24 hrs; assay type: ADME, organism-based; settings: in vivo; procedure, shortened: as §1
[38] = test system: Thyroid gland; assay: Biodistribution in thyroid of C57BL/6 mouse bearing mouse B16-F0 cells at 0.74 to 0.92 MBq, iv after 3 hrs; assay type: ADME, organism-based; settings: in vivo; procedure, shortened: as §3
[39] = test system: Spleen; assay: Biodistribution in spleen of C57BL/6 mouse bearing mouse B16-F0 cells at 0.74 to 0.92 MBq, iv after 1 hr; assay type: ADME, organism-based; settings: in vivo; procedure, shortened: as §3
[40] = Biodistribution in gall bladder of C57BL/6 mouse bearing mouse B16-F0 cells at 0.74 to 0.92 MBq, iv after 6 hrs; assay type: ADME, organism-based; settings: in vivo; procedure, shortened: as §1
[41] = test system: Kidney; assay: Biodistribution in kidney of C57BL/6 mouse bearing mouse B16-F0 cells at 0.74 to 0.92 MBq, iv after 1 hr; assay type: ADME, organism-based; settings: in vivo; procedure, shortened: as §1
[42] = test system: Muscle tissue; assay: Biodistribution in muscle of C57BL/6 mouse bearing mouse B16-F0 cells at 0.74 to 0.92 MBq, iv after 1 hr; assay type: ADME, organism-based; settings: in vivo; procedure, shortened: as §1
[43] = Biodistribution in uvea of C57BL/6 mouse bearing mouse B16-F0 cells at 0.74 to 0.92 MBq, iv after 3 hrs; assay type: ADME, organism-based, Uveal tract; settings: in vivo; procedure, shortened: as §3
[44] = test system: Liver; assay: Biodistribution in liver of C57BL/6 mouse bearing mouse B16-F0 cells at 0.74 to 0.92 MBq, iv after 1 hr; assay type: ADME, organism-based; settings: in vivo; procedure, shortened: as §1

Drug uptake [1]: 4.57 % ID/g | Ratio [2]: 2.93 | Drug uptake [3]: 7.26 % ID/g | Drug uptake [4]: 7.15 % ID/g | Drug uptake [5]: 72.05 % ID/g | Drug uptake [6]: 17.98 % ID/g | Drug uptake [7]: 160.6 % ID/g | Drug uptake [8]: 174.73 % ID/g | Drug uptake [9]: 14.97 % ID/g | Ratio [10]: 4.31 | Drug uptake [11]: 8.62 % ID/g | Drug uptake [12]: 12.87 % ID/g | Drug uptake [13]: 7.1 % ID/g | Drug uptake [14]: 1.33 % ID/g | Drug uptake [15]: 34.17 % ID/g | Drug uptake [16]: 6.17 % ID/g | Drug uptake [17]: 16.1 % ID/g | Drug uptake [18]: 24.46 % ID/g | Drug uptake [19]: 10.09 % ID/g | Drug uptake [20]: 3.74 % ID/g | Drug uptake [21]: 5.16 % ID/g | Drug uptake [22]: 4.5 % ID/g | Drug uptake [23]: 3.38 % ID/g | Drug uptake [24]: 3.31 % ID/g | Ratio [25]: 2.86 | Activity [26]: 17.1% | logD [27]: 1.47 | Drug uptake [28]: 95.86 % ID/g | Drug uptake [29]: 105.55 % ID/g | Drug uptake [30]: 14.8 % ID/g | Drug uptake [31]: 10.44 % ID/g | Drug uptake [32]: 3.19 % ID/g | Ratio [33]: 2.26 | Drug uptake [34]: 142.88 % ID/g | Drug uptake [35]: 9.9 % ID/g | Ratio [36]: 1.13 | Drug uptake [37]: 2.32 % ID/g | Drug uptake [38]: 63.44 % ID/g | Drug uptake [39]: 11.51 % ID/g | Drug uptake [40]: 38.11 % ID/g | Drug uptake [41]: 6.9 % ID/g | Drug uptake [42]: 0.55 % ID/g | Drug uptake [43]: 24.4 % ID/g | Drug uptake [44]: 13.08 % ID/g
SMILES: CCN(CC)CCNC(=O)c1nc2cc([125I])ccc2[nH]1.Cl.Cl
